Assay results reported in ChEMBL document CHEMBL5653626 (ChemMedChem, 2016).

Legend:
[1] = Volume of distribution at steady state in Beagle dog at 0.1 mg/kg, iv; assay type: ADME, organism-based, Canis lupus familiaris; settings: in vivo
How it was run: (§1)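 Single intravenous dose: 0.3 mg kg⁻¹ in male Wistar rats; 0.1 mg kg⁻¹ in female Beagle dogs. Plasma pharmacokinetics gave steady-state volume of distribution.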

[2] = Stability in monkey liver microsomes assessed as maximum bioavailability; assay type: ADME, Macaca mulatta, Microsome; settings: rhesus monkey, read-out: Fmax
[3] = Volume of distribution at steady state in Wistar rat at 0.3 mg/kg, iv; assay type: ADME, organism-based; settings: in vivo; how it was run: as §1
[4] = Clearance in human hepatocytes; assay type: ADME, cell-based, Hepatocyte
[5] = Clearance in monkey liver microsomes; assay type: ADME, Macaca mulatta, Microsome; settings: rhesus monkey
[6] = Stability in human hepatocytes assessed as maximum bioavailability; assay type: ADME, Hepatocyte; settings: read-out: Fmax
[7] = Clearance in monkey hepatocytes; assay type: ADME, cell-based, Macaca mulatta, Hepatocyte; settings: rhesus monkey
[8] = Stability in dog hepatocytes assessed as maximum bioavailability; assay type: ADME, Canis lupus familiaris, Hepatocyte; settings: read-out: Fmax
[9] = Stability in monkey hepatocytes assessed as maximum bioavailability; assay type: ADME, Macaca mulatta, Hepatocyte; settings: rhesus monkey, read-out: Fmax
[10] = Clearance in human liver microsomes; assay type: ADME, Microsome
[11] = Dose normalized Cmax in Beagle dog at 0.2 mg/kg, po; assay type: ADME, organism-based, Canis lupus familiaris; settings: in vivo
[12] = Stability in mouse liver microsomes assessed as maximum bioavailability; assay type: ADME, Microsome; settings: read-out: Fmax
[13] = Stability in dog liver microsomes; assay type: ADME, Canis lupus familiaris, Microsome
[14] = target: T1, Solute carrier family 2, facilitated glucose transporter member 4 (Homo sapiens, UniProt P14672); experiment: Inhibition of human GLUT4 expressed in CHO cells assessed as reduction in glucose uptake by measuring decrease in ATP production preincubated for 20 mins followed by glucose addition and measured after 15 mins in presence of oxidative phosphorylation inhibitor rotenone by CellTiter-Glo Luminescent Cell Viability Assay; assay type: cell-based
T1 sequence (P14672 whole entry): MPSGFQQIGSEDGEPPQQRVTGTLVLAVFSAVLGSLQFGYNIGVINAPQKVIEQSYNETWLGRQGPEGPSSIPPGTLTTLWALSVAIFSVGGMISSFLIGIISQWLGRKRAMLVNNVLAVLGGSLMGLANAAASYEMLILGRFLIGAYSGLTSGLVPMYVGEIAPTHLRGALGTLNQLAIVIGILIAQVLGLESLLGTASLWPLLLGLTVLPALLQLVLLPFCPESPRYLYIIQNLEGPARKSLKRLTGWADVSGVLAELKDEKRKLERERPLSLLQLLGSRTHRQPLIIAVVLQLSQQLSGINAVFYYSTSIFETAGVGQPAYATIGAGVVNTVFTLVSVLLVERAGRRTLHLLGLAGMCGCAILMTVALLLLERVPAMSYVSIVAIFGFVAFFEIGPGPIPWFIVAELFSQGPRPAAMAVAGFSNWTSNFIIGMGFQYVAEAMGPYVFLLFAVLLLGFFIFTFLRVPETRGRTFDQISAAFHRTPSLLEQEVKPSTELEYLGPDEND

[15] = Stability in rat liver microsomes assessed as maximum bioavailability; assay type: ADME, Microsome; settings: read-out: Fmax
[16] = Clearance in rat hepatocytes; assay type: ADME, cell-based, Hepatocyte
[17] = Stability in dog liver microsomes assessed as maximum bioavailability; assay type: ADME, Canis lupus familiaris, Microsome; settings: read-out: Fmax
[18] = Clearance in dog hepatocytes; assay type: ADME, cell-based, Canis lupus familiaris, Hepatocyte
[19] = Stability in human liver microsomes assessed as maximum bioavailability; assay type: ADME, Microsome; settings: read-out: Fmax
[20] = Stability in rat hepatocytes assessed as maximum bioavailability; assay type: ADME, Hepatocyte; settings: read-out: Fmax
[21] = Apparent permeability across apical to basolateral side in human Caco-2 cells at 2 uM measured after 2 hrs; assay type: ADME, cell-based; settings: caco-2, 2 h
How it was run: (§2)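 Bidirectional Caco-2 transport at 2 μm over 2 h, apical→basolateral and basolateral→apical. Apparent permeability (P_app) is taken from compound transport. Efflux ratio is P_app B→A divided by P_app A→B.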

[22] = Clearance in mouse liver microsomes; assay type: ADME, Microsome
[23] = Clearance in dog liver microsomes; assay type: ADME, Canis lupus familiaris, Microsome
[24] = target: T2, Solute carrier family 2, facilitated glucose transporter member 1 (Homo sapiens, UniProt P11166); experiment: Inhibition of human GLUT1 expressed in human DLD-1 cells assessed as reduction in glucose uptake by measuring decrease in ATP production incubated for 15 mins in presence of oxidative phosphorylation inhibitor rotenone by CellTiter-Glo Luminescent Cell Viability Assay; assay type: cell-based
T2 sequence (P11166 whole entry): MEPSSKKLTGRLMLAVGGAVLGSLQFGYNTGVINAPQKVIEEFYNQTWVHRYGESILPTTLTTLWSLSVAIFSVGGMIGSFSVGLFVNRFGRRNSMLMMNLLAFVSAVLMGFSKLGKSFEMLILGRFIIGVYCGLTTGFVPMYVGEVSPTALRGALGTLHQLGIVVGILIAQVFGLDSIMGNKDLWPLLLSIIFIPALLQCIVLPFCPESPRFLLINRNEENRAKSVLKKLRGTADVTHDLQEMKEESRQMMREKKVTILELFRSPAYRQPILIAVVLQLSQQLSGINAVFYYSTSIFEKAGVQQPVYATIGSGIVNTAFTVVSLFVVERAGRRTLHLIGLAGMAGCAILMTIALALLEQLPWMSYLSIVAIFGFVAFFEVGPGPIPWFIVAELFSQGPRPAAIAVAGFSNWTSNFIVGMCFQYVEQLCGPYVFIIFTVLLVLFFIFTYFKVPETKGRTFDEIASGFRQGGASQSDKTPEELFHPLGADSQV

[25] = Clearance in rat liver microsomes; assay type: ADME, Microsome
[26] = target: T3, Solute carrier family 2, facilitated glucose transporter member 2 (Homo sapiens, UniProt P11168); experiment: Inhibition of human GLUT2 expressed in CHO cells assessed as reduction in fructose uptake by measuring decrease in ATP production incubated for 15 mins in presence of oxidative phosphorylation inhibitor rotenone by CellTiter-Glo Luminescent Cell Viability Assay; assay type: cell-based
T3 sequence (P11168 whole entry): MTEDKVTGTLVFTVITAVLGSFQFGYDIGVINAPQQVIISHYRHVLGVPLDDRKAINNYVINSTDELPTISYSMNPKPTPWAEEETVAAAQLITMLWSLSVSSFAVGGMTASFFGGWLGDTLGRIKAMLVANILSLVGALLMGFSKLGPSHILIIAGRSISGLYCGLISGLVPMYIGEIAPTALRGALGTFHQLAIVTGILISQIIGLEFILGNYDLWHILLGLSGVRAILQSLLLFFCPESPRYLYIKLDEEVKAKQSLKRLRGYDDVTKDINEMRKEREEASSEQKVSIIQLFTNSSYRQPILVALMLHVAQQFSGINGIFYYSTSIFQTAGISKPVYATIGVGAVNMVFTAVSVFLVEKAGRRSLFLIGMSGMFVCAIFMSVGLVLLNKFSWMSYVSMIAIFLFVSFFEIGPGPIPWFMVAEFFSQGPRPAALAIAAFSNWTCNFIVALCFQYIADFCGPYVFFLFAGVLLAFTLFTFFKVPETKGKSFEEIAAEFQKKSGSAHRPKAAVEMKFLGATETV

[27] = Efflux ratio of apparent permeability across basolateral to apical side over apical to basolateral side in human Caco-2 cells at 2 uM measured after 2 hrs; assay type: ADME, cell-based; settings: caco-2, 2 h; how it was run: as §2
[28] = target: T4, Solute carrier family 2, facilitated glucose transporter member 3 (Homo sapiens, UniProt P11169); experiment: Inhibition of human GLUT3 expressed in human GLUT1-/- DLD-1 cells assessed as reduction in glucose uptake by measuring decrease in ATP production incubated for 15 mins in presence of oxidative phosphorylation inhibitor rotenone by CellTiter-Glo Luminescent Cell Viability Assay; assay type: cell-based
T4 sequence (P11169 whole entry): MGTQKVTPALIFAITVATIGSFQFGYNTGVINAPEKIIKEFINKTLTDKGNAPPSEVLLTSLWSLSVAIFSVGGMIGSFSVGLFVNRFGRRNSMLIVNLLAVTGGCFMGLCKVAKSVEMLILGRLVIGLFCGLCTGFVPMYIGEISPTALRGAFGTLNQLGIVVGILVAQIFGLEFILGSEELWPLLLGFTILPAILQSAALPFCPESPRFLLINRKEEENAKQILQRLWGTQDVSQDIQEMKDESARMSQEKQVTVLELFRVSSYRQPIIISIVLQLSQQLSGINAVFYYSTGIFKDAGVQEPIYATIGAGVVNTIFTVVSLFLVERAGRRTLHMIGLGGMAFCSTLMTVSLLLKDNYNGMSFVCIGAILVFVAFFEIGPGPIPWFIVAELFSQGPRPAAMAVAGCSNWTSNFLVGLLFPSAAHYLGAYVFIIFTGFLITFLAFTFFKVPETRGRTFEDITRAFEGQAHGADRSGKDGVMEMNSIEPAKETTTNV

Molecule `Cc1c(NC(=O)c2cc(C(N)=O)nc3cc(F)ccc23)c(C(F)(F)F)nn1Cc1ccc(C#N)cc1` [BAY-876] has a Vdss [1] of 1 L/kg, a Fh [2] of 70% and a Vdss [3] of 0.79 L/kg. The CLH [4] was 0.37 L/h/kg, the CLH [5] was 0.76 L/h/kg and the Fh [6] was 72%. For the same molecule, the CLH [7] was 1.4 L/h/kg, the Fh [8] was 90% and the Fh [9] was 46%. For the same molecule, the CLhep predicted [10] was 5.33 mL/min/kg, the Cmax/dose [11] was 0.93 kg/L and the Fh [12] was 94%. For the same molecule, the Stability [13] was “Stable”, the IC50 [14] was 290 nM and the Fh [15] was 74%. The CLhep predicted [16] was 7.67 mL/min/kg, the Fh [17] was 100% and the CLH [18] was 0.2 L/h/kg. The Fh [19] was 76% and the Fh [20] was 89%.
With `Cc1c(NC(=O)c2cc(C(F)(F)F)nc3ccc(Br)cc23)c(C(F)(F)F)nn1Cc1ccc(F)cc1` the Papp [21] was 3.5 nm/s, the CLhep predicted [22] was 36.7 mL/min/kg and the Fh [12] was 59%. It also gave a CLhep predicted [16] of 43.3 mL/min/kg.
In the case of `Cc1c(NC(=O)c2cc(C(N)=O)nc3cc(F)ccc23)c(C(F)(F)F)nn1Cc1ccc(C#N)cn1`, the Fh [2] is reported as 84%, the CLH [4] is reported as 0.03 L/h/kg and the CLH [5] is reported as 0.4 L/h/kg. The Fh [6] was 98%, the CLH [7] was 0.32 L/h/kg and the Fh [8] was 100%. For the same molecule, the Fh [9] was 88%, the Papp [21] was 16 nm/s and the CLhep predicted [10] was 3.17 mL/min/kg. The CLhep predicted [22] was 6 mL/min/kg, the CLH [23] was 0.001 L/h/kg and the Fh [12] was 93%. For the same molecule, the IC50 [14] was 620 nM, the Fh [15] was 91% and the CLhep predicted [16] was 0.667 mL/min/kg. It also gave a Fh [17] of 100%, an IC50 [24] of 4 nM and a CLH [25] of 0.37 L/h/kg. The CLH [18] was 0.001 L/h/kg, the Fh [19] was 86% and the Fh [20] was 99%.
`Cc1c(NC(=O)c2cc(C(N)=O)nc3ccccc23)c(C(F)(F)F)nn1Cc1ccc(C#N)cc1` gave an IC50 [26] of 69 µM, a Fh [8] of 95% and a Ratio [27] of 3.7. It also gave a CLhep predicted [10] of 3.5 mL/min/kg, a CLhep predicted [22] of 23.3 mL/min/kg and a CLH [23] of 0.06 L/h/kg. It also gave a Fh [12] of 74%, an IC50 [28] of 580 nM and an IC50 [14] of 170 nM. The CLhep predicted [16] was 30 mL/min/kg, the Fh [17] was 97% and the IC50 [24] was 6 nM. It also gave a CLH [18] of 0.11 L/h/kg and a Fh [19] of 84%.
